Legend:
[1] = Solubility in sorensen's phosphate buffer at pH 7.4 and 25 degrees Centigrade.
Mus musculus [2] = organism: Mus musculus; assay: Minimum dose that causes 50% increase in life span in TLX/5 lymphoma bearing animal; assay type: functional
How it was run: (§1)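 Female CBA/LAC mice with subcutaneously transplanted TLX/5 lymphoma. Drug given i.p. in saline (about pH 7.5) once daily for 5 consecutive days, starting 3 days after transplant. Doses ran 12.5–400 mg/kg, with lower doses made by serial dilution. Five mice per dose; survival time compared with 10 untreated controls. ILS ≥20% counted significant. Minimum dose for 50% ILS expressed in mol/kg.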

Mus musculus [3] = assay: Percent increase in life span of TLX/5 lymphoma bearing mice at dose of 100 mg/kg; assay type: functional; how it was run: as §1
Mus musculus [4] = assay: Percent increase in life span of TLX/5 lymphoma bearing mice at dose of 12.5 mg/kg; assay type: functional; how it was run: as §1
Mus musculus [5] = assay: Percent increase in life span of TLX/5 lymphoma bearing mice at dose of 200 mg/kg; assay type: functional; how it was run: as §1
Mus musculus [6] = assay: Percent increase in life span of TLX/5 lymphoma bearing mice at dose of 25 mg/kg; assay type: functional
Mus musculus [7] = assay: Percent increase in life span of TLX/5 lymphoma bearing mice at dose of 50 mg/kg; assay type: functional; how it was run: as §1
[8] = Partition coefficient was determined in octanol-saturated sorenson's pH 7.4 phosphate buffer and buffer-saturated octanol.; assay type: physicochemical; details: octanol/Sorensen's phosphate buffer
How it was run: (§2)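 Compound shaken 1 h at room temperature in 0.1 M Sorenson's phosphate buffer pre-saturated with octanol, filtered. A known volume was then shaken 1 h with a known volume of buffer-saturated octanol. Aqueous phase and initial filtrate diluted in ethanol, filtered, absorbance read at λmax. P = (aqueous vol × absorbance drop)/(final aqueous absorbance × octanol vol). Mean of at least two determinations.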

Mus musculus [9] = assay: Percent increase in life span of TLX/5 lymphoma bearing mice at dose of 400 mg/kg; assay type: functional; how it was run: as §1
Mus musculus [10] = assay: Percent increase in life span of TLX/5 lymphoma bearing mice at dose of 100 mg/kg when 10 % acetone/Oil is given as vehicle; assay type: functional
Mus musculus [11] = assay: Percent increase in life span of TLX/5 lymphoma bearing mice at dose of 12.5 mg/kg when 10 % acetone/Oil is given as vehicle; assay type: functional
Mus musculus [12] = assay: Percent increase in life span of TLX/5 lymphoma bearing mice at dose of 200 mg/kg when 10 % acetone/Oil is given as vehicle; assay type: functional
Mus musculus [13] = assay: Percent increase in life span of TLX/5 lymphoma bearing mice at dose of 25 mg/kg when 10 % acetone/Oil is given as vehicle; assay type: functional
Mus musculus [14] = assay: Percent increase in life span of TLX/5 lymphoma bearing mice at dose of 400 mg/kg when 10 % acetone/Oil is given as vehicle; assay type: functional
Mus musculus [15] = assay: Percent increase in life span of TLX/5 lymphoma bearing mice at dose of 50 mg/kg when 10 % acetone/Oil is given as vehicle; assay type: functional
[16] = Partition coefficient between octanol-saturated sorenson's pH 7.4 phosphate buffer and buffer-saturated octanol.; assay type: physicochemical; details: octanol/Sorensen's phosphate buffer; how it was run: as §2
Mus musculus [17] = organism: Mus musculus; assay: Minimum dose that causes 50% increase in life span in TLX/5 lymphoma bearing mice; assay type: functional; how it was run: as §1
Mus musculus [18] = assay: Percent increase in life span of TLX/5 lymphoma bearing mice at dose of 100 mg/kg 200 mg/kg; assay type: functional; how it was run: as §1

SMILES	Solubility [1]	Dose (Mus musculus [2])	ILS at 100 mg/kg (Mus musculus [3])	ILS at 12.5 mg/kg (Mus musculus [4])	ILS at 200 mg/kg (Mus musculus [5])	ILS at 25 mg/kg (Mus musculus [6])	ILS at 50 mg/kg (Mus musculus [7])	logD [8]	ILS at 400 mg/kg (Mus musculus [9])	ILS at 100 mg/kg (Mus musculus [10])	ILS at 12.5 mg/kg (Mus musculus [11])	ILS at 200 mg/kg (Mus musculus [12])	ILS at 25 mg/kg (Mus musculus [13])	ILS at 400 mg/kg (Mus musculus [14])	ILS at 50 mg/kg (Mus musculus [15])	logD [16]	Dose (Mus musculus [17])	ILS at 200 mg/kg (Mus musculus [18])
CCC(C)CN(C)/N=N/c1ccc(C(=O)O)cc1 (centres undefined)	0.0162 M l-1	0.0002 mol/kg	62%	7%	60%	11%	52%	1.33	57%									
CCCCCCCCCCCCN(C)/N=N/c1ccc(C(=O)O)cc1	4.13e-6 M l-1																	
CN(Cc1ccccc1)/N=N/c1ccc(C(=O)O)cc1			49%	6%	-59%	6%	7%		-61%									
CCCCN(C)/N=N/c1ccc(C(=O)O)cc1	0.0155 M l-1	5.3e-05 mol/kg	47%	69%	20%	82%	86%	0.97	-31%									
CN(C)/N=N/c1ccc(C(=O)O)cc1		6.2e-05 mol/kg	34%	40%	0%	72%	83%	-0.44	-34%	49%	19%	-4%	51%	-36%	70%			
C#CCN(C)/N=N/c1ccc(C(=O)O)cc1		0.00015 mol/kg	70%	0%	40%	36%	76%	0	-18%									
C=CCN(C)/N=N/c1ccc(C(=O)O)cc1		0.00017 mol/kg	76%	1%	56%	11%	96%	0.32	-25%									
CCCCCCN(C)/N=N/c1ccc(C(=O)O)cc1	0.00298 M l-1	3e-05 mol/kg	73%	0%	-8%	0%	18%	1.95	-53%									
CCCCCCCCN(C)/N=N/c1ccc(C(=O)O)cc1	0.000171 M l-1							2.77										
CCCCCCCN(C)/N=N/c1ccc(C(=O)O)cc1	0.00041 M l-1		9%	3%	-19%	1%	5%	2.58	-48%									
CCN(C)/N=N/c1ccc(C(=O)O)cc1			67%	44%		79%	79%		-21%							0.04	7e-05 mol/kg	27%
CCCCCN(C)/N=N/c1ccc(C(=O)O)cc1	0.00428 M l-1	7.1e-05 mol/kg	61%	10%	-61%	108%	75%	1.49	-61%									
CCCN(C)/N=N/c1ccc(C(=O)O)cc1	0.0368 M l-1	9.4e-05 mol/kg	69%	13%	57%	69%	69%	0.46	-3%									
CC(C)N(C)/N=N/c1ccc(C(=O)O)cc1		7e-05 mol/kg	60%	37%	45%	90%	64%	0.34	35%									
CN(C)/N=N/c1[nH]cnc1C(N)=O [DACARBAZINE]			55%	55%	61%	55%	59%		-11%									

Reference: ChEMBL document CHEMBL1121637, “Tumor inhibitory triazenes. 2. Variation of antitumor activity within an homologous series” (J Med Chem, 1980)
